Results: ChEMBL document CHEMBL2203156, “Design, synthesis and pharmacological characterization of coumarin-based fluorescent analogs of excitatory amino acid transporter subtype 1 selective inhibitors, UCPH-101 and UCPH-102” (Bioorg Med Chem, 2012)

The compounds below were run against T1, Excitatory amino acid transporter 3 (Homo sapiens, UniProt P43005) (assay: Inhibition of [3H]-D-aspartate uptake at human EAAT3 expressed in HEK293 cells after 6 mins by scintillation counting). Details: not given.
T1 sequence (P43005 whole entry): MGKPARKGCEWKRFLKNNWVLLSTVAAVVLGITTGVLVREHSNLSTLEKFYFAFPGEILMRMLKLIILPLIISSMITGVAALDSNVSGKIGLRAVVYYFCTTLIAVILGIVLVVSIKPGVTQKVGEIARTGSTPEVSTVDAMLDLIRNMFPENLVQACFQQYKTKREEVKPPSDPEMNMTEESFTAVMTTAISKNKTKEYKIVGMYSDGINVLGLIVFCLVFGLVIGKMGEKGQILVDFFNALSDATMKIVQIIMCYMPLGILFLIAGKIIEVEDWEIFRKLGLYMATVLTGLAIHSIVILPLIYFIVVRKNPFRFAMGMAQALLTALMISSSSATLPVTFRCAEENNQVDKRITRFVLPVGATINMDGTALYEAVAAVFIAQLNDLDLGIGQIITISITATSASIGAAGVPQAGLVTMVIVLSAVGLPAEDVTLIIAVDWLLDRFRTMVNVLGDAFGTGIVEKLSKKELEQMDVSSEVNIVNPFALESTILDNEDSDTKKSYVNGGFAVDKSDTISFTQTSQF
Assay type: cell-based
Method in brief: (§1)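 Each transporter subtype stably expressed in its own HEK293 cell line. Inhibitor potency measured as block of [³H]-D-aspartate uptake into these cells and reported as IC₅₀ values.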

Compound | IC50 [µM]
CCN(CC)c1ccc2c(C3CC(=O)C4=C(C3)OC(N)=C(C#N)C4C)cc(=O)oc2c1 (stereo not drawn) | > 300
CCN(CC)c1ccc2c(C)c(-c3ccc(C4C(C#N)=C(N)OC5=C4C(=O)CC(c4ccccc4)C5)cc3)c(=O)oc2c1 (stereo not drawn) | > 300
COc1ccc2c(C)c(-c3ccc(C4C(C#N)=C(N)OC5=C4C(=O)CC(c4ccccc4)C5)cc3)c(=O)oc2c1 (stereo not drawn) | > 300
CCN(CC)c1ccc2c(C3C(C#N)=C(N)OC4=C3C(=O)CC(c3cccc5ccccc35)C4)cc(=O)oc2c1 (stereo not drawn) | > 300

Next, values leading:

IC50 [µM] | Compound
> 300 | COc1ccc2c(C3CC(=O)C4=C(C3)OC(N)=C(C#N)C4C)cc(=O)oc2c1 (stereo not drawn)
> 300 | COc1ccc2c(C3C(C#N)=C(N)OC4=C3C(=O)CC(c3ccccc3)C4)cc(=O)oc2c1 (stereo not drawn)

The compounds below were run against Excitatory amino acid transporter 2 (Homo sapiens, UniProt P43004) (assay: Inhibition of [3H]-D-aspartate uptake at human EAAT2 expressed in HEK293 cells after 6 mins by scintillation counting). Details: not given.
Assay type: cell-based
Method in brief: as §1

Sequence of Excitatory amino acid transporter 2 (P43004 whole entry): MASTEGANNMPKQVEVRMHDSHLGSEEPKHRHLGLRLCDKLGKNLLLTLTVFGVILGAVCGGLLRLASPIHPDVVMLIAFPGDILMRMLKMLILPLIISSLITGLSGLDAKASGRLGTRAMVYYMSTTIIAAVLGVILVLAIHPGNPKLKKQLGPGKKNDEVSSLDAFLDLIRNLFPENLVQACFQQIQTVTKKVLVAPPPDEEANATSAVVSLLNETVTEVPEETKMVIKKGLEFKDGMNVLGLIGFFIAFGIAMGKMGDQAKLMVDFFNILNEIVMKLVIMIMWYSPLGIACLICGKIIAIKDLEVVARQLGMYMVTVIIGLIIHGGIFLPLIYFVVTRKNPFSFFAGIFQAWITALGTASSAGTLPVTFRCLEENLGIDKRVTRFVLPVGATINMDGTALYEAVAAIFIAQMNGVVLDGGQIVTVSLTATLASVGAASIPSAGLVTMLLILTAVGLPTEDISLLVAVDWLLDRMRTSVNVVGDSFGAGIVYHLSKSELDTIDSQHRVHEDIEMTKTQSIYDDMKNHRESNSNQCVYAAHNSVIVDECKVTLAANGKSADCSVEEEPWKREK

Compound | IC50 [µM]
CCN(CC)c1ccc2c(C3CC(=O)C4=C(C3)OC(N)=C(C#N)C4C)cc(=O)oc2c1 (stereo not drawn) | > 300
CCN(CC)c1ccc2c(C)c(-c3ccc(C4C(C#N)=C(N)OC5=C4C(=O)CC(c4ccccc4)C5)cc3)c(=O)oc2c1 (stereo not drawn) | > 300
COc1ccc2c(C)c(-c3ccc(C4C(C#N)=C(N)OC5=C4C(=O)CC(c4ccccc4)C5)cc3)c(=O)oc2c1 (stereo not drawn) | > 300
CCN(CC)c1ccc2c(C3C(C#N)=C(N)OC4=C3C(=O)CC(c3cccc5ccccc35)C4)cc(=O)oc2c1 (stereo not drawn) | > 300

More lines, now with the values ahead:

IC50 [µM] | Compound
> 300 | COc1ccc2c(C3CC(=O)C4=C(C3)OC(N)=C(C#N)C4C)cc(=O)oc2c1 (stereo not drawn)
> 300 | COc1ccc2c(C3C(C#N)=C(N)OC4=C3C(=O)CC(c3ccccc3)C4)cc(=O)oc2c1 (stereo not drawn)

What follows are compounds tested against Excitatory amino acid transporter 1 (Homo sapiens, UniProt P43003) (assay: Inhibition of [3H]-D-aspartate uptake at human EAAT1 expressed in HEK293 cells after 6 mins by scintillation counting). Details: read-out: IC50.
Assay type: cell-based
Method in brief: as §1

Sequence of Excitatory amino acid transporter 1 (P43003 whole entry): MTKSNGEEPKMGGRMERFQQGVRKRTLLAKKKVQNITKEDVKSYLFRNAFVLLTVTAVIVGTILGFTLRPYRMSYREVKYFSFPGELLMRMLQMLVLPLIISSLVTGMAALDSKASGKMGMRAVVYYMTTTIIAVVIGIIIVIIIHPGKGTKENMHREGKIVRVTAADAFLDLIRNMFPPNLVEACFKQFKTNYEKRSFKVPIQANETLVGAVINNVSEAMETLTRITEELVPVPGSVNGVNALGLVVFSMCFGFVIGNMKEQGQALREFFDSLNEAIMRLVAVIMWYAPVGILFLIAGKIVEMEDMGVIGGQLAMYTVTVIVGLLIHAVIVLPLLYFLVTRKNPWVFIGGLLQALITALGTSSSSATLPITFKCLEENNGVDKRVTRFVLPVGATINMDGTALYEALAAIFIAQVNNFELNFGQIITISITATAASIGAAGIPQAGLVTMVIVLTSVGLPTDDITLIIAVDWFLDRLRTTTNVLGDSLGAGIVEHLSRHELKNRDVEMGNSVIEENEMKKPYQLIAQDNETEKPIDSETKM

Compound | IC50 [µM]
CCN(CC)c1ccc2c(C3CC(=O)C4=C(C3)OC(N)=C(C#N)C4C)cc(=O)oc2c1 (stereo not drawn) | 14
CCN(CC)c1ccc2c(C)c(-c3ccc(C4C(C#N)=C(N)OC5=C4C(=O)CC(c4ccccc4)C5)cc3)c(=O)oc2c1 (stereo not drawn) | > 300
COc1ccc2c(C)c(-c3ccc(C4C(C#N)=C(N)OC5=C4C(=O)CC(c4ccccc4)C5)cc3)c(=O)oc2c1 (stereo not drawn) | > 300
CCN(CC)c1ccc2c(C3C(C#N)=C(N)OC4=C3C(=O)CC(c3cccc5ccccc35)C4)cc(=O)oc2c1 (stereo not drawn) | > 300

Next, values leading:

IC50 [µM] | Compound
17 | COc1ccc2c(C3CC(=O)C4=C(C3)OC(N)=C(C#N)C4C)cc(=O)oc2c1 (stereo not drawn)
> 300 | COc1ccc2c(C3C(C#N)=C(N)OC4=C3C(=O)CC(c3ccccc3)C4)cc(=O)oc2c1 (stereo not drawn)

Same assay, conditions: read-out: pIC50 (converted)

Compound | IC50 [µM]
CCN(CC)c1ccc2c(C)c(-c3ccc(C4C(C#N)=C(N)OC5=C4C(=O)CC(c4ccccc4)C5)cc3)c(=O)oc2c1 (stereo not drawn) | > 316
COc1ccc2c(C)c(-c3ccc(C4C(C#N)=C(N)OC5=C4C(=O)CC(c4ccccc4)C5)cc3)c(=O)oc2c1 (stereo not drawn) | > 316
CCN(CC)c1ccc2c(C3C(C#N)=C(N)OC4=C3C(=O)CC(c3cccc5ccccc35)C4)cc(=O)oc2c1 (stereo not drawn) | > 316

More lines, now with the values ahead:

IC50 [µM] | Compound
16.2 | COc1ccc2c(C3CC(=O)C4=C(C3)OC(N)=C(C#N)C4C)cc(=O)oc2c1 (stereo not drawn)
> 316 | COc1ccc2c(C3C(C#N)=C(N)OC4=C3C(=O)CC(c3ccccc3)C4)cc(=O)oc2c1 (stereo not drawn)
